These results are taken from ChEMBL document CHEMBL1124828, “Synthesis and antiviral and cytotoxic activity of iodohydrin and iodomethoxy derivatives of 5-vinyl-2'-deoxyuridines, 2'-fluoro-2'-deoxyuridine, and uridine” (J Med Chem, 1990).

The species named for one experiment is Mus musculus. The experiment in a line: Percent survival of L1210 cells in suspension was determined after a dose of 10 ug/mL in mouse. Type of experiment: functional. The procedure, abridged:
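L1210 suspension cultures in Fischer's medium with 10% heat-inactivated horse serum, 37 °C, 5% CO2. Compound was added from ethanol, water or ethanol/water at final 50, 10 or 1 μg/mL. Cells were counted by Coulter counter after 48 h. % survival = (T48−T0)/(C48−C0)×100 versus untreated controls, given as mean ± SD (n = 3).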

For experiment [1], the system named is Vero. Kind of experiment: Dose to inhibit plaque formation in vero cells infected with herpes simplex virus type-1 (HSV-1,strainJLJ) was determined. The class given is functional. The settings on record: Chlorocebus sabaeus, read-out: ID50 (the source's name). The procedure, abridged: (§1)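 HSV-1 plaque-reduction assay in Vero cell monolayers. After 1-h virus adsorption at 37 °C, cells were overlaid with 1% agarose in E-MEM with 2% FBS containing the compound at 0.1, 1.0 and 10 μg/mL. Neutral red staining followed 4 days at 37 °C in 5% CO2, then plaques were counted. ID50 is the concentration cutting plaque number by 50%. The experiment was run once.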

The subject of experiment [2] is L1210. The experiment in a line: In vitro cytotoxicity was determined against L1210 leukemia cells from mouse. The class given is functional. To be noted: read-out: ED50 (the source's name). The procedure, abridged: (§2)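 Mouse L1210 cells were grown in suspension in Fischer's medium with 10% heat-inactivated horse serum at 37 °C, 5% CO2, seeded at 10⁵ cells/mL. Compound was added from ethanol, water or ethanol/water at final 50, 25, 10, 5.0, 2.5 and 1 μg/mL. Cells were counted by Coulter counter at 48 h, in triplicate. % survival = (T48−T0)/(C48−C0)×100; ED50 is the 50% survival reduction.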

In another experiment the test system is Human alphaherpesvirus 1. Kind of experiment: Tested for in vitro anti-HSV-1 activity; active. Type of experiment: functional, organism-based.
Experiment [3] has as its system P388. Kind of experiment: In vivo cytotoxicity was determined against P388 mouse leukemia cells expressed as % treated/control. Type of experiment: functional. In outline:
(§3)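 B6D2F1 mice, six per group, were implanted ip with 10⁶ P388 leukemia cells in 0.2 mL saline on day 0. Compound in saline/ethanol (6:1) was given ip at 20 mg/kg on days 1–5. Mice were followed until death. Mean survival time was compared with saline-treated controls and expressed as % T/C.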

Experiment [4] in a line: Inhibition constant was determined for the facilitated transport of [[…]]-thymidine by murine erythrocyte NBMPR-sensitive nucleoside transporter. The class given is functional, Mus musculus. The procedure, abridged: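 Murine erythrocytes; facilitated uptake of [3H]thymidine through the NBMPR-sensitive nucleoside transporter. Extracellular [3H]thymidine sampled at various times after exposure and counted by liquid scintillation. Ki taken as the inhibition constant for this transport. Values are generally the mean of two determinations (range), with some n = 1 and the 2'-deoxyuridine reference n = 3.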

The test system of experiment [5] is L1210. Kind of experiment: In vitro cytotoxicity was determined against L1210 leukemia cell from mouse. The class given is functional. The settings on record: read-out: ED50 (the source's name). The procedure, abridged:
as §2

Experiment [6] deals with P388. The experiment in a line: In vivo cytotoxicity was determined against P388 mouse leukemia cells, (% treated / control) at 20 mg/kg (ip) administration. The class given is functional. In outline:
as §3

The test system of experiment [7] is Vero. The experiment in a line: Dose to inhibit plaque formation in vero cells infected with herpes simplex virus type-1 (HSV-1,strainJLJ) was determined relative to acyclovir; value ranges from 0.1-1.0 ug/mL. The class given is functional. The settings on record: Chlorocebus sabaeus, read-out: ID50 (the source's name).
Experiment [8] deals with L1210. The experiment in a line: Tested for cytotoxicity against murine L1210 cells in vitro; weak cytotoxicity. Type of experiment: functional, cell-based. To be noted: Mus musculus.
Experiment [9] has as its system Vero. Kind of experiment: Dose to inhibit plaque formation in vero cells infected with herpes simplex virus type 1 (HSV-1,strainJLJ) was determined. Type of experiment: functional. To be noted: Chlorocebus sabaeus, read-out: ID50 (the source's name). In outline:
as §1

Values after ≈ are worked out from the molar mass of the structure shown. Active and inactive are the calls of the source. The calls are words filed in the database; no cut-off is given here.

Compound `C=Cc1cn([C@@H]2O[C@H](CO)[C@@H](O)[C@H]2F)c(=O)[nH]c1=O` gave a Survival in the experiment filed under Mus musculus of 87%. Further, the IC50 in the experiment on Vero [1] amounted to 0.1 µg/mL (≈ 0.367 µM).
`N[C@@H](Cc1ccc(N(CCCl)CCCl)cc1)C(=O)O` [MELPHALAN]: the EC50 in the experiment on L1210 [2] was 0.15 µg/mL (≈ 0.491 µM).
`O=c1[nH]c(=O)n([C@H]2C[C@H](O)[C@@H](CO)O2)cc1/C=C/Br`: in the experiment on Human alphaherpesvirus 1, the result was Active.
For `COC(CI)c1cn([C@H]2C[C@H](O)[C@@H](CO)O2)c(=O)[nH]c1=O` (some centres not stated), the Survival in the experiment filed under Mus musculus is on record as 42%. The IC50 in the experiment with Vero [1] came to 0.1 µg/mL (≈ 0.243 µM). Besides, in the experiment on P388 [3], the T/C – broadly, the result in the treated group divided by that in the control group, in per cent – came to 114%. Further, the Ki – broadly, the dissociation constant of the complex between target and ligand, obtained from inhibition or displacement – in experiment [4] is 35 µM. In addition, in the experiment with L1210 [5], the EC50 worked out at 6 µg/mL (≈ 14.6 µM).
For `O=c1[nH]c(=O)n([C@H]2C[C@H](O)[C@@H](CO)O2)cc1CCCl`, in the experiment with Human alphaherpesvirus 1, the result was Active.
For `O=c1nc2c(cn1[C@H]1C[C@H](O)[C@@H](CO)O1)C(O)CO2` (some centres not stated), the Survival in the experiment listed under Mus musculus is 103%. Moreover, the IC50 in the experiment on Vero [1] is greater than 100 µg/mL. For the same compound, affinity in experiment [4] was put at a Ki of 8000 µM.
`O=c1[nH]cc(F)c(=O)[nH]1` [FLUOROURACIL] displayed a T/C in the experiment on P388 [6] greater than 135%.
The compound `COC(CI)c1cn([C@@H]2O[C@H](CO)[C@@H](O)[C@H]2F)c(=O)[nH]c1=O` (some centres not stated) yielded a Survival in the experiment filed under Mus musculus of 97%. Besides, the IC50 with Vero [1] was greater than 100 µg/mL.
`O=c1[nH]c(=O)n([C@H]2C[C@H](O)[C@@H](CO)O2)cc1C(O)CBr` (some centres not stated): in the experiment on Vero [7], the IC50 came to 1 µg/mL (≈ 2.85 µM). Besides, the Cyotoxicity entry with L1210 [8] was “weak cytotoxicity”.
In turn, `O=c1[nH]c(=O)n(C2CC(O)C(CO)O2)cc1C(O)C(I)I` (configuration not stated) had a Survival in the experiment listed under Mus musculus of 2%. Further, in the experiment with Vero [1], the IC50 was greater than 10 µg/mL. The same compound had a T/C with P388 [3] of 112%. In experiment [4], this compound registered a Ki of 220 µM. The EC50 with L1210 [5] is 0.77 µg/mL (≈ 1.47 µM).
On to `Nc1nc2c(ncn2COCCO)c(=O)[nH]1` [ACYCLOVIR], for which the IC50 with Vero [9] worked out at 0.01 µg/mL (≈ 0.0444 µM).
`O=c1ccn([C@H]2C[C@H](O)[C@@H](CO)O2)c(=O)[nH]1` [DEOXYURIDINE]: the affinity in experiment [4], expressed as Ki, was 125 µM.
The compound `O=c1[nH]c(=O)n([C@H]2C[C@H](O)[C@@H](CO)O2)cc1C(O)CI` (some centres not stated) gave a Survival in the experiment filed under Mus musculus of 52%. The IC50 with Vero [1] is greater than 10 µg/mL. The compound also returned a T/C in the experiment with P388 [3] of 98%. In addition, the Ki in experiment [4] was 155 µM. Also, in the experiment with L1210 [5], the EC50 stood at 10.5 µg/mL (≈ 26.4 µM).
For `COCC(O)c1cn([C@H]2C[C@H](O)[C@@H](CO)O2)c(=O)[nH]c1=O` (some centres not stated), in that order: 37%, greater than 10 µg/mL, 103%, 610 µM and 12 µg/mL (≈ 39.7 µM).
Take `COC(CBr)c1cn([C@H]2C[C@H](O)[C@@H](CO)O2)c(=O)[nH]c1=O` (some centres not stated): the IC50 with Vero [7] was found to be 1 µg/mL (≈ 2.74 µM). The Cyotoxicity result with L1210 [8] is “weak cytotoxicity”.
Consider `O=c1[nH]c(=O)n([C@@H]2O[C@H](CO)[C@@H](O)[C@H]2F)cc1C(O)CI` (some centres not stated), for which the Survival in the experiment listed under Mus musculus came out at 93%. Besides, the IC50 in the experiment on Vero [1] is greater than 100 µg/mL.
Taken in the same sequence, the figures for `O=c1[nH]c(=O)n(C2O[C@H](CO)[C@@H](O)[C@H]2O)cc1C(O)CI` (some centres not stated) were 87% and greater than 100 µg/mL.
For the compound `O=c1[nH]c(=O)n([C@H]2C[C@H](O)[C@@H](CO)O2)cc1/C=C/I`, the IC50 in the experiment with Vero [1] was less than 0.1 µg/mL. The same compound came in with a Ki in experiment [4] of 25 µM.
Turning to `COC(CI)c1cn(C2O[C@H](CO)[C@@H](O)[C@H]2O)c(=O)[nH]c1=O` (some centres not stated), the Survival in the experiment listed under Mus musculus was determined as 108%. Besides, the IC50 in the experiment on Vero [1] was greater than 100 µg/mL.
As for `O=c1[nH]c(=O)n([C@H]2C[C@H](O)[C@@H](CO)O2)cc1C(O)CCl` (some centres not stated), the IC50 with Vero [7] turned out to be 1 µg/mL (≈ 3.26 µM). Moreover, the Cyotoxicity entry with L1210 [8] was “weak cytotoxicity”.
